According to ChEMBL document CHEMBL4368897, “Using 2-aminobenzimidazole derivatives to inhibit Mycobacterium smegmatis biofilm formation” (Medchemcomm, 2019):
Values after ≈ are worked out from the molar mass of the structure shown.

How the values were obtained:
[1] = system: Mycolicibacterium smegmatis; test: Antimicrobial activity against Mycobacterium smegmatis str. MC2 155 ATCC 700084 assessed as inhibition of planktonic bacteria growth incubated for 48 hrs by broth microdilution method; format: organism-based
Procedure, shortened: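 48 h preculture in 7H9 (ADC, 0.5% Tween 80) used to inoculate fresh 7H9 at 5 × 10^5 CFU mL-1 (OD600 0.006). Compounds added from 100 mM DMSO-d6 stocks and twofold serially diluted. Incubated stationary at 37 °C for 48 h, then 6 h more with alamarBlue. MIC = lowest concentration without visible growth. Duplicate, at least two separate runs.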

[2] = system: Mycolicibacterium smegmatis; test: Antibiofilm activity against Mycobacterium smegmatis str. MC2 155 ATCC 700084 assessed as inhibition of biofilm formation incubated for 48 hrs by crystal violet reporter assay; format: functional, organism-based; conditions: for IC50: Mycolicibacterium smegmatis, MC2 155 ATCC 700084, 48 h
Procedure, shortened: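 48 h culture subcultured to 0.01 in M9 minimal salts medium containing compound. Incubated in PVC plates, stationary, 37 °C, 48 hr. Wells washed with water, stained 30 min with 0.1% crystal violet, and eluted with 95% ethanol for 10 min. OD540 read; % inhibition taken versus untreated wells. Duplicate wells, at least two separate runs.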

[3] = system: Mycolicibacterium smegmatis; test: Potentiation of cefotaxime-induced antimicrobial activity against Mycobacterium smegmatis str. MC2 155 ATCC 700084 assessed as fold reduction in cefotaxime MIC at 20 uM incubated for 48 hrs by broth microdilution method; format: functional
[4] = system: Mycolicibacterium smegmatis; test: Potentiation of ampicillin-induced antimicrobial activity against Mycobacterium smegmatis str. MC2 155 ATCC 700084 assessed as fold reduction in ampicillin MIC at 20 uM incubated for 48 hrs by broth microdilution method; format: functional

| Structure (SMILES) | MIC [1] | IC50 [2] | fold change (FC) [3] | fold change (FC) [4] | MBIC50 [2] |
| --- | --- | --- | --- | --- | --- |
| CCCCCc1ccc(C(=O)Nc2ccc3[nH]c(N)nc3c2)cc1 | 150 µM (≈ 48.4 µg/mL) | 13.6 µM | – | – | – |
| CCCCCc1ccc(C(=O)Nc2ccc3c(c2)nc(N)n3CCCCc2ccccc2)cc1 | 100 µM (≈ 45.5 µg/mL) | 4.3 µM | – | – | – |
| CCCCCc1ccc(C(=O)Nc2ccc3c(c2)nc(N)n3CCc2cccc(OC)c2)cc1 | 200 µM (≈ 91.3 µg/mL) | 12.5 µM | – | – | – |
| CCCCCc1ccc(C(=O)Nc2ccc3c(c2)nc(N)n3Cc2ccccc2)cc1 | 100 µM (≈ 41.3 µg/mL) | 12.2 µM | – | – | – |
| CCCCCCn1c(N)nc2cc(NC(=O)c3ccc(CCCCC)cc3)ccc21 | > 200 µM | 25.6 µM | – | – | – |
| CCCCCc1ccc(C(=O)Nc2ccc3c(c2)nc(N)n3CCc2ccccc2)cc1 | 100 µM (≈ 42.7 µg/mL) | 5.4 µM | – | – | – |
| CCCCCc1ccc(C(=O)Nc2ccc3c(c2)nc(N)n3CCc2ccc(OC)cc2)cc1 | 120 µM (≈ 54.8 µg/mL) | 8.8 µM | – | – | – |
| CCCCCc1ccc(C(=O)Nc2ccc3c(c2)nc(N)n3CCCC)cc1 | > 200 µM | 22.4 µM | – | – | – |
| CCCCCc1ccc(C(=O)Nc2ccc3c(c2)nc(N)n3Cc2ccc(OC)cc2)cc1 | > 200 µM | 12.5 µM | – | – | – |
| CCCCCc1ccc(C(=O)Nc2ccc3c(c2)nc(N)n3CCCc2ccccc2)cc1 | 60 µM (≈ 26.4 µg/mL) | 3.5 µM | 128 | 16 | 8 µM |
| CCCCCc1ccc(C(=O)Nc2ccc3c(c2)nc(N)n3CCc2ccccc2OC)cc1 | 120 µM (≈ 54.8 µg/mL) | 11.3 µM | – | – | – |
| Nc1nc2cc(NC(=O)Nc3ccc(Cl)c(Cl)c3)ccc2n1CCCc1ccccc1 | 100 µM (≈ 45.4 µg/mL) | 2.6 µM | 2 | 2 | – |
| Nc1nc2cc(C(=O)Nc3ccc(Cl)c(Cl)c3)ccc2n1CCCc1ccccc1 | 200 µM (≈ 87.9 µg/mL) | 8.6 µM | – | – | – |
| Nc1nc2cc(NC(=O)c3cc(Cl)cc(Cl)c3)ccc2n1CCCc1ccccc1 | 200 µM (≈ 87.9 µg/mL) | 9.4 µM | – | – | – |
| Nc1nc2cc(NC(=O)c3ccc(Cl)c(Cl)c3)ccc2n1CCCc1ccccc1 | 200 µM (≈ 87.9 µg/mL) | 8.8 µM | – | – | – |
| CCCCCCCCCn1c(N)nc2cc(NC(=O)c3ccc(CCCCC)cc3)ccc21 | 200 µM (≈ 89.7 µg/mL) | 23.2 µM | – | – | – |
| CCCCCc1ccc(C(=O)Nc2ccc3c(c2)nc(N)n3CCCc2ccccc2Br)cc1 | 120 µM (≈ 62.3 µg/mL) | 10.5 µM | – | – | – |
| CCCCCc1ccc(C(=O)Nc2ccc3c(c2)nc(N)n3CCCc2ccc(OC)cc2)cc1 | 100 µM (≈ 47.1 µg/mL) | 4.3 µM | 16 | 4 | – |
| CCCCCc1ccc(C(=O)Nc2ccc3c(c2)nc(N)n3CCCc2ccc(Cl)cc2)cc1 | 120 µM (≈ 57 µg/mL) | 6.4 µM | 8 | 4 | – |
| CCCCCc1ccc(C(=O)Nc2ccc3c(c2)nc(N)n3CCCc2cccc(Br)c2)cc1 | 100 µM (≈ 51.9 µg/mL) | 9.2 µM | – | – | – |
| CCCCCc1ccc(C(=O)Nc2ccc3c(c2)nc(N)n3CCCc2ccc(Br)cc2)cc1 | 100 µM (≈ 51.9 µg/mL) | 6.2 µM | 16 | 4 | – |
| CCCCCc1ccc(C(=O)Nc2ccc3c(c2)nc(N)n3CCCc2ccc(F)cc2)cc1 | 120 µM (≈ 55 µg/mL) | 3.6 µM | 64 | 4 | – |
